Source: PubChem (Johns Hopkins Ion Channel Center)
TRPC4 act: opens the mouse TRPC4 cation channel; 310,000 tested, 0.49% active; B-score at 10 µM; AID 2237; HEK293 TRPC4beta/mu-opioid, Fluo4 calcium fluorescence; stronger effect = higher value;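 active means B-score above 5 SD of library B-scores, and initial fluorescence ratio not above library mean plus 5 SD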;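 further: positive B-score marks a calcium rise read as TRPC4 activation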
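Assay system: HEK293 cells stably co-expressing mouse TRPC4beta and mu-opioid receptor / Timing: Fluo4 dye loading 45 min at room temperature, 110 s recording / Signal: Fluo4 calcium-sensitive dye fluorescence, kinetic, 1 Hz baseline / Read-out: integrated baseline-normalised fluorescence ratio, converted to per-well B score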
TRPC4 PAM: TRPC4 (mouse) allosteric potentiation; Q9QUQ5; HEK293 TRPC4beta/mu-opioid, DAMGO EC20, Fluo-4 Ca2+ flux; stronger effect = higher value; B-score at 10 µM; 310,000 tested, 0.42% active; AID 2227;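 active means B-score of calcium response area above 5 SD of library B-scores, with initial fluorescence ratio within 5 SD of library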;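 further: B-score of integrated fluorescence ratio over time as area under calcium response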
TRPC4 inh: blocks the mouse TRPC4 cation channel | Q9QUQ5 | HEK293 TRPC4beta/mu-opioid, DAMGO-evoked Fluo4 calcium flux; stronger effect = lower value | B-score at 10 µM | 300,000 tested, 0.39% active | AID 2247;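 active means B-score over 3 SD under the library average, no early fluorescence shift, positive overall ratio signal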
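Assay system – HEK293 line stably carrying TRPC4beta and mu-opioid receptor · Doses – single dose · Detection – Fluo4 calcium-dye fluorescence, kinetic read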
TRPC6 act: activates the mouse TRPC6 cation channel. Q61143. HEK293-TRPC6 membrane potential dye fluorescence; stronger effect = higher value. B-score at 10 µM. 310,000 tested, 0.13% active;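 active means B-score of the integrated fluorescence ratio above library mean plus 3 SD, and starting fluorescence ratio within library mean plus 5 SD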;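 further: higher score means more depolarization so channel activation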
Target sequence (Q61143 whole entry, looked up): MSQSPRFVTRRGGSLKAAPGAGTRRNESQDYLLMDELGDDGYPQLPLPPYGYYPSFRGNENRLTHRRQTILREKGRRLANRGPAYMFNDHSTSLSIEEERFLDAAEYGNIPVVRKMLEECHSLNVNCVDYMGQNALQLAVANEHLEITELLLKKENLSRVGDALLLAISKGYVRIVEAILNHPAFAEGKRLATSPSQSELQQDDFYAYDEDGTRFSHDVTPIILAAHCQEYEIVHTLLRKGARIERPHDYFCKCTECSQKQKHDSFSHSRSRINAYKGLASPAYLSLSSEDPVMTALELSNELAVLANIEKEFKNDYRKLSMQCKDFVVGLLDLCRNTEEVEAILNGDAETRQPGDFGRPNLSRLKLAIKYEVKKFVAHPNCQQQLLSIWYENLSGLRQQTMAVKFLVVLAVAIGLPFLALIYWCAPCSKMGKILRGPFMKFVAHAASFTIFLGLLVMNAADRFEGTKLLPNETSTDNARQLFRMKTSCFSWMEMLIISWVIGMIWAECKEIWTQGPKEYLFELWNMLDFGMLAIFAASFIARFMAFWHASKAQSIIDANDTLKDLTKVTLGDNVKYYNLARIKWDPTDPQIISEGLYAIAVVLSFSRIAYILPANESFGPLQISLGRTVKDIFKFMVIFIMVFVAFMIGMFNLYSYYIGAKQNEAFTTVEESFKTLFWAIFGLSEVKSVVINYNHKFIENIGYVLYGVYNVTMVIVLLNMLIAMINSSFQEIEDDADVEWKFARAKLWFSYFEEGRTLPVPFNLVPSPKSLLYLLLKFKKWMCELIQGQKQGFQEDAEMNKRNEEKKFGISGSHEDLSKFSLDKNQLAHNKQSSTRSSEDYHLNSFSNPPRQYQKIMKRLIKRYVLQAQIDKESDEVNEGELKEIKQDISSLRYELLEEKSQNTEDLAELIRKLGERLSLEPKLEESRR
TRPC6 inhibitor: mouse TRPC6 channel inhibition. Q61143. HEK293-TRPC6, membrane potential dye, ACh-evoked depolarization; stronger effect = lower value. B-score at 10 µM. 310,000 tested, 1.1% active. AID 2553;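 active means B-score under library mean minus 3 SD, initial fluorescence not abnormally high, positive integrated signal ratio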;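 further: B-score derived from integrated fluorescence ratio over the kinetic read; more negative B-score means stronger inhibition of depolarization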
TRPC4 spec 2: mouse TRPC4 off-target activity of TRPC6 inhibitors, second screen | shares compounds with TRPC6 inhibitor | HEK293 TRPC4/MOR, membrane potential dye fluorescence; channel activated by saturating DAMGO dose | inhibition, % at 10 µM | 920 tested, 42% active;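 active means compounds whose fluorescence signal differed from control wells by over 3 SD, either direction, in both duplicate plates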
TRPC4 spec: selectivity of TRPC6 inhibitors: effect on mouse TRPC4; HEK293 TRPC4/mu-opioid, membrane potential fluorescence; 920 tested, 61% active; AID 2777; shares compounds with TRPC6 inhibitor; activity change, negative = inhibition, % at 10 µM;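 active means rise or fall in signal beyond 3 SD of buffer-only wells in both replicate plates, either sign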;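 further: integrated kinetic ratio of fluorescence range over baseline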
HEK293 MPD ctr 2-1: second counter-screen for TRPC6 inhibitors: parental HEK293 cells. parental HEK293 membrane potential dye fluorescence; maximal acetylcholine challenge after compound addition. shares compounds with TRPC6 inhibitor. 920 tested, 31% active. AID 2779. signal change vs control, % at 10 µM;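 active means membrane potential signal moving either way by over 3 SD of the maximum-effect control, in both duplicate plates, meaning non-specific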
HEK293 MPD ctr-1: checks TRPC6 inhibitor effects in parental HEK293 cells. shares compounds with TRPC6 inhibitor. parental HEK293 membrane potential dye fluorescence. membrane potential signal change, % at 10 µM. 920 tested, 60% active. AID 2780;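 active means membrane potential signal shifting up or down by more than 3 SD of buffer-only wells, on both duplicate plates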
HEK293 MPD ctr-2: parental HEK293 nonspecific activity of TRPC6 modulators; shares compounds with TRPC6 inhibitor; membrane potential dye fluorescence; membrane potential signal change, % at 10 µM; 2,400 tested, 51% active;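 active means membrane potential signal moves up or down beyond 5 SD from buffer-only wells, on both duplicate plates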
HEK293 MPD ctr 2-2: second check of TRPC6 modulator effects in parental HEK293 cells; membrane potential dye fluorescence; after compound, maximal acetylcholine stimulation; shares compounds with TRPC6 inhibitor; 2,400 tested, 14% active; inhibition, % at 10 µM;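 active means membrane potential signal drops by more than 5 SD from the mean control signal, in both duplicate plates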;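 further: plate controls were acetylcholine ECmax control wells for no effect and buffer only wells for full effect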
TRPC4 ctr mod: tests whether TRPC6 modulators also affect mouse TRPC4; HEK293 TRPC4/mu-opioid, membrane potential fluorescence; 2,400 tested, 69% active; AID 488927; shares compounds with TRPC6 inhibitor; percent change from control (negative = decrease, positive = increase), % at 10 µM;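 active means membrane potential signal moved up or down beyond 5 SD of buffer control wells, in both duplicate plates, actives on both sides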;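 further: plate controls were assay buffer wells for no effect and DAMGO maximal-effect wells for full effect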
TRPC4/MOR inh 2: second selectivity test of TRPC6 modulators against mouse TRPC4; shares compounds with TRPC6 inhibitor; HEK293 TRPC4/mu-opioid, membrane potential dye fluorescence; stimulated with maximal-effect DAMGO; inhibition, % at 10 µM; 2,400 tested, 55% active; AID 488928;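 active means drop in membrane potential signal beyond 5 SD of the control wells in both duplicate plates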;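 further: TRPC4 counter screen for TRPC6 hits run under conditions tuned for TRPC6 not TRPC4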
TRPC6 inh conf: mouse TRPC6 inhibitor confirmation; inhibition, % at 10 µM; 3,300 tested, 43% active; shares compounds with TRPC6 inhibitor; HEK293-TRPC6, membrane potential dye, ACh-evoked depolarization; AID 488960;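 active means fluorescence ratio falls more than 5 SD below the full-stimulation control mean, in both duplicate runs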;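 further: integrated fluorescence ratio of peak minus minimum over baseline after agonist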
TRPC6 act conf: confirmation of mouse TRPC6 activators | HEK293-TRPC6 membrane potential dye fluorescence, FDSS | AID 488961 | activation, % at 10 µM | 2,800 tested, 11% active | shares compounds with TRPC6 inhibitor;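 active means ratio signal rise beyond 5 SD above unstimulated control wells' mean, seen in both duplicate runs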;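 further: plate controls were buffer EC0 wells for no effect and acetylcholine ECmax response for full effect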
* hit, by the source's call; i = inactive; / = not tested or not shown; + = active, no number. Shown are actives, neighbours in structure and some others; about 2.3% of the full set was active somewhere.

SMILES	TRPC4 act	TRPC4 PAM	TRPC4 inh	TRPC6 act	TRPC6 inhibitor	HEK293 MPD ctr-2	HEK293 MPD ctr 2-2	TRPC4 ctr mod	TRPC4/MOR inh 2	TRPC6 inh conf	TRPC6 act conf	others
O=[N+]([O-])c1cc(-c2ccc(/C=N\n3cnnc3)o2)cc([N+](=O)[O-])c1	i	i	i	i	-6.2*	-234%*	63%*	-34%*	42%*	i	i
COc1cc(S(=O)(=O)Nc2cccnc2)ccc1Cl	i	i	i	i	i	/	/	/	/	/	/
CCOC(=O)C1=NN(C(=O)c2ccc(C)cc2)C(O)(c2ccc(Cl)cc2)C1 (stereo not given)	90*	i	i	18*	-8*	281%*	i	70%*	i	i	180%*
CCOc1ccc(NC(=S)N2CCN(S(=O)(=O)c3ccc(C)cc3)CC2)cc1	i	i	i	i	i	/	/	/	/	/	/
COc1ccc(/C=C/CN2CCCC(CCC(=O)NCc3ccc(F)c(F)c3)C2)cc1 (stereo not given)	i	i	i	i	-7.4*	/	/	/	/	i	i	TRPC4 spec 2=48%*;TRPC4 spec=0.3%*;HEK293 MPD ctr 2-1=i;HEK293 MPD ctr-1=7.4%*
O=C(Cn1c(-c2ccccc2)c[n+]2ccsc12)c1ccc([N+](=O)[O-])cc1	50*	i	-7*	i	-5.3*	-198%*	i	35%*	90%*	i	i
O=C(Nc1ccccc1-c1ccccc1)NC1CC2CCCC(C1)N2CCc1ccccc1 (stereo not given)	i	i	i	i	-7*	/	/	/	/	65%*	i	TRPC4 spec 2=46%*;TRPC4 spec=i;HEK293 MPD ctr 2-1=i;HEK293 MPD ctr-1=-0.2%*
Cc1cc(=O)n2[nH]c(N)c(N=Nc3ccccc3)c2n1	i	i	i	i	i	/	/	/	/	/	/
CCCCn1c2ccc(C)cc2c2nnc(SCCN3CCCCC3)nc21	i	i	i	i	-5.8*	i	i	i	66%*	45%*	i
CCNc1c2c(nc3ccccc13)CC(C)(C)CC2=O	i	i	i	i	-7.8*	/	/	/	/	i	i	TRPC4 spec 2=65%*;TRPC4 spec=i;HEK293 MPD ctr 2-1=i;HEK293 MPD ctr-1=-138%*
CC1CCC(NCCNC(=O)c2ccco2)CC1 (stereo not given)	i	i	i	i	i	/	/	/	/	/	/
Cc1cc(C)cc(OCC(=O)Nc2cnn(CCCC(=O)O)c2)c1	i	i	i	i	i	/	/	/	/	/	/
C/C(=N\NC(=O)c1c[nH]c2ccccc12)c1ccccn1	i	i	i	i	i	/	/	/	/	/	/
COc1cccc2sc(N(CCN(C)C)C(=O)/C=C/c3cccs3)nc12	i	i	i	i	-6*	i	i	-9.5%*	72%*	43%*	i
C[C@]12CCC[C@H](O1)c1c(cc3c(c1O)C(=O)c1c(O)cc(O)cc1C3=O)O2	i	i	i	13*	i	274%*	i	58%*	i	i	91%*
Cc1cc(NCCN(C)C)n2nc(-c3cccs3)cc2n1	i	i	i	i	-6.8*	-272%*	i	-52%*	48%*	i	i
Cc1ccc(C(=O)c2ccccc2C(=O)OCC(=O)Nc2cccc([N+](=O)[O-])c2)cc1	i	i	i	i	-6.5*	i	i	i	i	i	i
O=C(c1cc(-c2ccccc2Cl)nc2ccccc12)N1CCC1	i	i	i	i	i	/	/	/	/	/	/
COc1ccccc1N1CCN(C(=O)c2cc(C(C)(C)C)oc2C)CC1	i	i	i	i	i	/	/	/	/	/	/
N=c1c(C(=O)NCC2CCCO2)cc2c(=O)n3ccccc3nc2n1Cc1ccco1 (stereo not given)	i	i	i	i	-5.3*	i	76%*	13%*	i	i	i
N=C1c2ccccc2CN1c1ccc(N2CCOCC2)c(S(=O)(=O)Nc2ccc(Cl)cc2)c1	i	i	i	i	-7.4*	/	/	/	/	i	i	TRPC4 spec 2=36%*;TRPC4 spec=-13%*;HEK293 MPD ctr 2-1=i;HEK293 MPD ctr-1=i
CC[n+]1c(/C=C/Nc2ccccc2)oc2ccccc21	i	i	i	i	-7.3*	-169%*	76%*	-44%*	82%*	69%*	i
Cc1c(CN(C)C)c2c(n1Cc1ccccc1)C(=O)c1ccccc1-2	i	i	-6*	i	-7*	-174%*	i	-33%*	78%*	44%*	i
COC(CNC(=O)c1ccc(CS(=O)(=O)c2ccc(Br)cc2)o1)OC	i	i	i	i	i	/	/	/	/	/	/
COc1ccc(CN(CCC(c2ccccc2)C2CCOC(C)(C)C2)C(C)=O)cc1 (stereo not given)	i	i	i	i	i	/	/	/	/	/	/
CC1CCCCN1S(=O)(=O)c1csc(C(N)=O)c1 (stereo not given)	i	i	i	i	i	/	/	/	/	/	/
CCCCCCN1C=CC(=C/C=C(\C#N)C(=O)OCC)C=C1	61*	i	i	78*	-9.6*	+	87%*	250%*	i	i	566%*
Cc1cc(C)nc(SC(C)CNS(=O)(=O)c2ccccc2)n1 (stereo not given)	i	i	i	i	i	/	/	/	/	/	/
Nc1ccccc1NC(=O)NC(=O)c1ccccc1	i	i	i	i	i	/	/	/	/	/	/
CN(C)CCN(C(=O)c1ccc2c(c1)CCCC2)c1nc2cc3c(cc2s1)OCCO3	i	i	i	i	i	/	/	/	/	/	/
